From PubChem
Rows were chosen to be rich in hits. Some 4.3% of all compounds tested hit in one or more screens of this group.
SMARCA2 act: increases SMARCA2 function in MMTV reporter cells | MG213 cells, MMTV-luciferase reporter, dexamethasone, overnight | activation, % at 9.1 µM | 1% of 370,000 active | AID 652017; in the data active means activation above about 7.8%
Lipid droplet: hepatic lipid droplet formation modulation; AML12 mouse hepatocytes, oleate lipid droplets, BODIPY imaging; inhibition, % at 6.5 µM; 0.4% of 240,000 active; AID 1656;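 active means lipid droplet intensity inhibited by at least 50%, with more than 500 cells counted; inconclusive means wells with under 300 cells, treated as cytotoxic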
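Assay system: AML12 hepatocytes (mouse); Probe or stimulus: oleic acid at 100 µM to induce lipid droplet formation; Dosing: compound at 6.5 µM only; Schedule: compound with oleate, overnight; Detection: fluorescence imaging, 20x objective, two fields per well; Measure: % inhibition of lipid droplet signal.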
AHR act: human AHR activation; P35869; AHR-responsive luciferase reporter cells, luminescence; activation, % at 5 µM; 2.5% of 320,000 active; in the data active means activation above about 47%
SR-BI DiI inh: blocks mouse SR-BI lipid uptake from DiI-HDL; ldlA[mSR-BI] CHO cells, DiI-HDL uptake fluorescence, 3 h; inhibition, % at 12.5 µM; 0.96% of 320,000 active;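 active means mean replicate inhibition of at least 70% and a set share of replicates each scoring 70 or more; inconclusive means meets just one of the two criteria; inactive means fails both criteria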
Target sequence (Q61009 whole entry, looked up): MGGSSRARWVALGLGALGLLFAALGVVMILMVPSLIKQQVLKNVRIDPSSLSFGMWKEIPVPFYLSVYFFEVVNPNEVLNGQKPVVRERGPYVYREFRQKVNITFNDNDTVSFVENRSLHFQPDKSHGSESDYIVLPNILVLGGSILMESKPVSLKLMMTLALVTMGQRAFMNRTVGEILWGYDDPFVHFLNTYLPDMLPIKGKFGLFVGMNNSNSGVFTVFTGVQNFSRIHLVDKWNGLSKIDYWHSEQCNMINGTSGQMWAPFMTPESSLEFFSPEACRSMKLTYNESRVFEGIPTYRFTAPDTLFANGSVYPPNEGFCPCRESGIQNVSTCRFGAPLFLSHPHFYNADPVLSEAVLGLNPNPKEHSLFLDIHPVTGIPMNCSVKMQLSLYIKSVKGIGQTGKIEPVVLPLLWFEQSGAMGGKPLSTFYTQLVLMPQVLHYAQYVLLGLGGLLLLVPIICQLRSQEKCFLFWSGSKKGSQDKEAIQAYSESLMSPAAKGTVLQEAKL
SR-BI uptake up: activators of SR-BI mediated HDL lipid uptake; 0.096% of 320,000 active; activation, % at 12.5 µM; CHO ldlA[mSR-BI] cells, DiI-HDL uptake fluorescence, 3 h; 100 = double the neutral-control signal;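 active means mean replicate activation of at least 60% and every replicate at or above 60%; inconclusive means mean or all-replicate condition met, but not both; inactive means mean below 60% and not all replicates reaching 60%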
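system = CHO ldlA[mSR-BI] cells, LDL receptor-null, SR-BI overexpressing | medium = Ham's F12 with 0.5% BSA, HEPES 25 mM, pH 7.4 | probe or stimulus = DiI-HDL 10 µg/mL | compound dosing = single-point compound dose | incubation = compound exposure 3 h, 37 °C | technique = DiI fluorescence, bottom read | read-out = cell-associated DiI fluorescence as measure of HDL uptake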
CR mimetic SO: yeast age-related superoxide inhibition as caloric restriction mimetic. S. cerevisiae aged cells, superoxide DHE fluorescence; stronger effect = lower value. superoxide response (% of plate mean), % at 10 µM. 0.18% of 330,000 active. AID 2690;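 active means superoxide response under a set limit, about three screen SD below normal, cut at about 65% in these data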;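 further: yeast aged for seven days with compound at 30 °C before DHE staining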
Numbers stand for hits; . = inactive; ? = inconclusive; / = no result shown.

SMILES	SMARCA2 act	Lipid droplet	AHR act	SR-BI DiI inh	SR-BI uptake up	CR mimetic SO
O=C(COC(=O)c1ccccc1O)Nc1cccnc1Cl	.	.	.	.	.	.
Nc1c(C(=O)N/N=C/c2ccccc2Cl)oc2nc(-c3ccccc3)cc(-c3ccco3)c12	.	.	50	.	.	.
Cc1ccc(C)c(CN2C(=O)C(C)Oc3ccc(C)cc32)c1 (configuration not stated)	.	/	.	77	.	.
O=C1CC(c2ccc(S(=O)(=O)NCc3ccncc3)cc2)CN1 (configuration not stated)	.	/	78	.	.	.
O=C(N/N=C/c1sc(N2CCOCC2)nc1-c1ccccc1)c1ccccc1Cl	.	/	.	82.6	.	.
CCc1ccc(-c2cc(C(=O)N/N=C/c3c[nH]c4ccccc34)[nH]n2)cc1	.	.	55	.	.	.
COc1cc(OC)c(-c2nc3ccccc3s2)cc1OC	.	.	.	71	.	.
CC(C)[C@H](NC(=O)c1ccco1)C(=O)N1CCC[C@H]1C(=O)NCc1ccccc1	.	/	/	/	/	/
Cc1ccc(-c2c(NC(=O)Nc3ccc(F)cc3)nc3ncccn23)cc1	.	/	/	/	/	/
CCOC(=O)Cn1nc(NC(=O)c2cc(OC)cc(OC)c2)cc1C	.	.	.	.	.	.
CCOc1cc(N2CCOCC2)c(OCC)cc1NC(=O)c1ccc2ccccc2n1	.	.	.	95.5	.	.
CN1c2ccccc2C(O)=C(C(=S)Nc2ccc(F)c(Cl)c2)S1(=O)=O	.	.	51.5	.	.	.
CC(=O)Nc1ccc(CN(C)CC2CCCN(CCc3cccc(C(F)(F)F)c3)C2)cc1 (configuration not stated)	.	.	.	.	.	.
COc1ccc(S[C@]2(C(=O)N(C)C)CC(=O)N(C(=O)c3ccccc3)[C@@H]2c2ccc(OC)cc2)cc1	.	/	/	/	/	/
Cc1nc2ccccc2n1CCN1CCOCC1	.	.	72	.	.	.
CCN(CC)C(=O)c1[nH]cnc1C(=O)Nc1ccc(Cl)cc1	.	/	75	.	.	.
Cc1ccc(-c2cc(C(=O)NCc3ccccn3)c3ccccc3n2)cc1C	.	.	56.0	.	.	.
CC(=O)Nc1ccc(N=C(C2=C(O)c3ccccc3C2=O)c2ccccc2)cc1	.	.	64	.	.	.
Cc1cccc(NC(=O)C2CCN(c3nnc(-n4cccc4)s3)CC2)c1C	.	/	/	/	/	/
Cc1ccc2nc(SCC(=O)NCc3cccs3)[nH]c2c1	.	.	49	.	.	.
CCOc1ccc(NC(=O)CCSc2nnc(C)s2)cc1	.	/	.	.	.	.
CC1CN(CCC(=O)Nc2ccc3c(c2)OCO3)CC(C)O1 (configuration not stated)	.	/	.	80	.	.
Cn1cc(CCOCc2ccccn2)c2ccccc21	.	/	/	/	/	/
CN(C(=O)CSc1nc(O)cc(=O)n1C1CCCC1)c1ccccc1	.	.	.	.	.	.
O=C1c2ccccc2C(=O)N1CCc1ccccc1	.	/	60	.	.	.
SMILES	SMARCA2 act	Lipid droplet	AHR act	SR-BI DiI inh	SR-BI uptake up	CR mimetic SO
On1onc2c3cc(-c4ccccc4)nc3ccc21	.	.	.	.	.	.
Cc1cc(-n2c(SCc3ccccc3F)nc3n[nH]c(C)c3c2=N)ccc1Cl	.	.	55.5	.	.	.
COc1ccc(CCN2CC(C(=O)NCc3cccc4[nH]ccc34)CCC2=O)cc1 (configuration not stated)	.	.	.	.	.	.
CSc1ccc(/C=N/NC(=O)CNc2ccc3ccccc3c2)cc1	.	.	67.5	.	.	.
Cc1cc(C)nc(NC(=O)c2ccc(OC(C)C)cc2)n1	.	.	49	.	.	.
O=C(Nc1nccs1)c1ccc2nccnc2c1	.	/	53	/	/	.
O=C1/C(=C\c2cccc(O)c2O)SC(=S)N1Cc1ccccc1	.	.	.	133	.	.
O=C(NN=Cc1cc([N+](=O)[O-])ccc1O)c1cccc2ccccc12	.	/	/	134	.	/
CC(=O)c1cccc(NC(=S)NCCc2ccc(Cl)cc2)c1	.	.	.	76.2	.	.
O=C(Nc1ccccc1C(F)(F)F)OC1CC2CC1[C@H]1CCCCN1C2 (some centres not stated)	.	/	/	/	/	/
COc1ccc(/C=C2\CCC/C(=C\c3ccc(OC)c(OC)c3OC)C2=O)c(OC)c1OC	.	.	/	74	.	/
COc1ccc(NC(=S)Nc2ccc(N)c([N+](=O)[O-])c2)cc1	.	.	61.7	.	.	.
O=C(CN1CCN(c2ccccn2)CC1)Nc1ccc([N+](=O)[O-])cc1C(=O)Nc1ccccc1F	.	.	47.8	.	.	.
CC(=O)C1(C(=O)NCc2ccccc2)CC(c2ccccc2C(F)(F)F)=NO1 (configuration not stated)	.	/	/	/	/	/
CN1CCc2cc3c(c4c2[C@H]1[C@H](O)c1ccccc1-4)OCO3	9.3	/	.	.	.	/
COc1ccc(-c2cc(C(=O)NN=Cc3ccccc3[N+](=O)[O-])[nH]n2)cc1	.	/	/	/	/	/
CN(Cc1ccccc1)C(=O)c1cccc(NC(=O)Cc2cccc(NC(=O)C3CCN(C(=O)CCc4ccccc4)CC3)c2)c1	.	/	/	/	/	/
O=C(c1ccc(Cl)cc1)C1CCCN(Cc2cccn2-c2cccnc2)C1 (configuration not stated)	.	.	.	.	.	.
CCOc1ccc(C(=O)n2cc(C(=O)OC)c3ccccc32)cc1OCC	.	.	.	81	.	.
Cc1ccc(Nc2nc(Cl)nc(NC(C)(C)C)n2)cc1	.	.	.	.	.	.
O=C(NCc1cccs1)C1CCC(CNS(=O)(=O)c2cccc3cccnc23)CC1 (configuration not stated)	.	/	/	/	/	/
O=C(Nc1ccc2ncccc2c1)c1ccccc1Br	/	/	.	.	213.7	.
COC(=O)[C@]12C[C@H](CC(=O)NCc3cccc(C(F)(F)F)c3)C(=O)N(Cc3ccc4c(c3)OCO4)C1=C[C@H](C(C)(C)C)O[C@@H]2C	.	/	/	/	/	/
Cc1cc(Br)ccc1NC(=O)c1ccc(-n2cncn2)c([N+](=O)[O-])c1	.	/	66	.	.	.
CCn1c(Cn2nnc(-c3ccccc3)n2)nnc1SCC(=O)Nc1cccc(C(C)=O)c1	.	/	.	.	.	.
SMILES	SMARCA2 act	Lipid droplet	AHR act	SR-BI DiI inh	SR-BI uptake up	CR mimetic SO
CCOC(=O)c1nnc(-c2ccc(C)cc2)nc1N1CCSCC1	.	.	57	.	.	.
CC1(c2cc(F)ccc2F)NC(=O)N(CC(=O)Nc2cccc(S(=O)(=O)N3CCCC3)c2)C1=O (configuration not stated)	.	/	.	.	.	.
C=CCCC[C@H]1OC(=O)[C@H](C)NC(=O)[C@H](C(C)C)NC(=O)[C@@H]2CCCN2C(=O)[C@H](Cc2ccccc2)OC(=O)[C@@H](C(C)C)N(C)C(=O)[C@H](C(C)C)NC(=O)C1(C)C	.	/	/	/	/	/
Cc1cc(N/N=C/c2c(O)ccc3ccccc23)nc(-c2ccccc2O)n1	.	.	.	91	.	.
CCCCc1c(-c2ccccc2OC)ncn1C1CCCCC1	.	/	/	/	/	/
CC(=O)N(/N=C1\Sc2ccccc2C1=O)c1cccc(C)c1	.	/	76	.	.	.
COc1ccc2ccccc2c1/C=N/NC(=O)c1cccc([N+](=O)[O-])c1	.	/	.	86	.	.
CCOC(=O)c1ccc(NC(=O)C2CCCN(c3cnccn3)C2)cc1 (configuration not stated)	.	.	63	.	.	.
COCCNc1c(-c2ccc(OC)c(OC)c2)nc2ccc(Cl)cn12	.	.	.	.	.	.
CC(C)N(Cc1nc(-c2ccc3c(c2)OCO3)no1)Cc1nccn1C	.	.	60.7	.	.	.
